Results published in publication PMC3954597 (Biochemistry, 2014).

How the values were obtained:
Type in all cases: biochemical
[1] = molecular target: T1, PTPH1 (Homo sapiens, UniProt P26045); test: PTP assay, PTPH1; conditions: for Km / kcat / kcat/KM x10^6: catalytic domain, 100 mM HEPES pH 7.4, monitored at 282 nm
T1 sequence (P26045 628-909): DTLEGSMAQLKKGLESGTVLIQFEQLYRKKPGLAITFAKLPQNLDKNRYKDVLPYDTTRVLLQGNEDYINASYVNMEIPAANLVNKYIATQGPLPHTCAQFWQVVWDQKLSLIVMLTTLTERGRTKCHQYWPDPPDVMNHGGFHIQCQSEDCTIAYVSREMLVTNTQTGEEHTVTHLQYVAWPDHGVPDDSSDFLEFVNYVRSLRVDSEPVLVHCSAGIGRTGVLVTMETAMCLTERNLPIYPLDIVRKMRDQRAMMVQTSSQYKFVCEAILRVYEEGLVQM

[2] = molecular target: PTPRA (Homo sapiens, UniProt P18433); test: PTP assay, PTPRA
Outline: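 His-tagged PTPRA catalytic domain (aa 224–802), expressed in E. coli. Dephosphorylation was followed continuously at 282 nm (Δε = 1102 M−1 cm−1). Initial rates were fitted to Michaelis-Menten or V = kcat[E][S]/KM, or full progress curves were fitted to depletion.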

[3] = molecular target: T2, HePTP (Homo sapiens, UniProt P35236); test: PTP assay, HePTP
T2 sequence (P35236 43-356): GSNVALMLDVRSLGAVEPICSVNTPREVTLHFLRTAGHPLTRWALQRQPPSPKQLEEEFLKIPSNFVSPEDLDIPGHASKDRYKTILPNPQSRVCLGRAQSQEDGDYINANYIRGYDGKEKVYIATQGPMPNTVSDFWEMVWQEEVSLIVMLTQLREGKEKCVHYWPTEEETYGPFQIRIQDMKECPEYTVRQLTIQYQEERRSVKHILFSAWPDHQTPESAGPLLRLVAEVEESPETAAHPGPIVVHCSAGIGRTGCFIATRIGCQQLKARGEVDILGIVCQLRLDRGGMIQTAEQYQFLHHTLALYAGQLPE

[4] = molecular target: T3, PTPRO (Homo sapiens, UniProt Q16827); test: PTP assay, PTPRO; conditions: for Km / kcat / kcat/KM x10^6: catalytic domain, 100 mM HEPES pH 7.4, monitored at 282 nm
T3 sequence (Q16827 938-1195 limits assumed): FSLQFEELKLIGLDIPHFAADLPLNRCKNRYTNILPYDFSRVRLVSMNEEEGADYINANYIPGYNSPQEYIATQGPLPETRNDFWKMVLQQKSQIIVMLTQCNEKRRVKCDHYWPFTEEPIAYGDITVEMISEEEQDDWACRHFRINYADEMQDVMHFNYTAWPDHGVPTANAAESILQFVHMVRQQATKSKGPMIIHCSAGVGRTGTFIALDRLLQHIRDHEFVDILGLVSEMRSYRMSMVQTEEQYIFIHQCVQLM

[5] = molecular target: T4, PTPRD (Homo sapiens, UniProt P23468); test: PTP assay, PTPRD
T4 sequence (P23468 1299-1899): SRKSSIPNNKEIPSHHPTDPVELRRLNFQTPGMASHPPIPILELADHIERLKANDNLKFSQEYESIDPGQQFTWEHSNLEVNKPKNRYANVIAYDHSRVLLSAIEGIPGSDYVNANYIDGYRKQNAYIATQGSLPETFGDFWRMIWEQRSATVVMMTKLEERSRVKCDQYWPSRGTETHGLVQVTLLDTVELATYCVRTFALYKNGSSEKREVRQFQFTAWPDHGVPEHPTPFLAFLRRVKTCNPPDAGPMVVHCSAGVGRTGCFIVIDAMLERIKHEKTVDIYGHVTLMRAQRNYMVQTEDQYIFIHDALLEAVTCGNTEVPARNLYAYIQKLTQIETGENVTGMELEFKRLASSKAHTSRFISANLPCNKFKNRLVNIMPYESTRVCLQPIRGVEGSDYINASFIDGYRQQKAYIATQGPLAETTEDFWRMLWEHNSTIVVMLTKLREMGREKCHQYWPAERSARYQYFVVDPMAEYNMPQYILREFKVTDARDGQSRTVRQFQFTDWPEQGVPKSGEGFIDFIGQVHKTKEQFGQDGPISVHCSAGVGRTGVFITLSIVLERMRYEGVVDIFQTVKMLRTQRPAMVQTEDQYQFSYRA

[6] = molecular target: PTPRB (Homo sapiens, UniProt P23467); test: PTP assay, PTPRB; conditions: for Km / kcat / kcat/KM x10^6: catalytic domain, 100 mM HEPES pH 7.4, monitored at 282 nm
[7] = molecular target: T5, PTPD2 (Homo sapiens, UniProt Q15678); test: PTP assay, PTPD2; conditions: for Km / kcat / kcat/KM x10^6: catalytic domain, 100 mM HEPES pH 7.4, monitored at 282 nm
T5 sequence (Q15678 876-1187): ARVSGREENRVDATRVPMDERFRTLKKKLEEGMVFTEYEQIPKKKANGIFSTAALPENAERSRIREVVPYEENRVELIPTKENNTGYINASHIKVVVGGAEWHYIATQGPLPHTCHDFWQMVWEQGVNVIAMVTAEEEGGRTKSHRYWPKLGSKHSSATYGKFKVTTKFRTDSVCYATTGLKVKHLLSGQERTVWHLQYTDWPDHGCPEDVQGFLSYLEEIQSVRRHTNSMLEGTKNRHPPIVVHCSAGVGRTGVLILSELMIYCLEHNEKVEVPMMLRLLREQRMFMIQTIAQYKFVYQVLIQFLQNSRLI
Outline: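 His-tagged catalytic domains were made in E. coli: PTPD2 aa 876–1187 and PTPRC aa 620–1236 with N-terminal tags, PTPD1 aa 875–1174 and SHP-2 aa 199–593 with C-terminal tags. Enzyme was added at 0.5–20000 nM final. A282 (Δε 1102 M−1 cm−1) was followed. Constants came from Michaelis–Menten fits of initial rates (<60 s), or from fits of progress curves run to substrate depletion.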

[8] = catalytic domain, 100 mM HEPES pH 7.4, monitored at 282 nm
[9] = kcat/KM of neutral peptide over basic Ac-YRKRFpYRYKF-NH2
[10] = kcat/KM of acidic peptide over basic Ac-YRKRFpYRYKF-NH2
[11] = kcat/KM of acidic peptide over neutral Ac-SASASpYSASA-NH2

PTPRB, sequence (P23467 1686-1971): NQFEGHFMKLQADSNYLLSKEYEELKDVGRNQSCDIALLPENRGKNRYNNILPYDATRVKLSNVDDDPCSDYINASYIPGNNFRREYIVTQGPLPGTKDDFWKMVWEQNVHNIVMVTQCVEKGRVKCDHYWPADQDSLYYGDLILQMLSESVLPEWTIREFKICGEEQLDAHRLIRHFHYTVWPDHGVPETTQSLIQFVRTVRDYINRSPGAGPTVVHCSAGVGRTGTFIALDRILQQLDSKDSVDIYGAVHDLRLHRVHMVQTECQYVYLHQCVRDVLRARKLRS

Row | Substance | Km [1] | kcat [1] | kcat/KM x10^6 [1] | kcat/KM x10^6 [2, 8] | kcat/KM x10^6 [3, 8] | Km [4] | kcat [4] | kcat/KM x10^6 [4] | kcat/KM x10^6 [5, 8] | Km [6] | kcat [6] | kcat/KM x10^6 [6] | Km [7] | kcat [7] | kcat/KM x10^6 [7] | other results
1 | Ac-SASASpYSASA-NH2 | 5.8 ± 0.7 µM | 2.5 ± 0.2 s⁻¹ | 0.44 x10^6 M^−1 s^−1 | 0.023 x10^6 M^−1 s^−1 | 0.0006 x10^6 M^−1 s^−1 | 250 ± 10 µM | 240 ± 8 s⁻¹ | 0.94 x10^6 M^−1 s^−1 | 0.00068 x10^6 M^−1 s^−1 | 26 ± 1 µM | 56 ± 2 s⁻¹ | 2.2 x10^6 M^−1 s^−1 | 9.4 ± 0.4 µM | 0.12 ± 0.006 s⁻¹ | 0.013 x10^6 M^−1 s^−1 | Neutral/Basic ratio of kcat/KM values [2, 9]: 0.5; Neutral/Basic ratio of kcat/KM values [4, 9]: 18; Neutral/Basic ratio of kcat/KM values [5, 9]: 1; Neutral/Basic ratio of kcat/KM values [6, 9]: 77; Neutral/Basic ratio of kcat/KM values [7, 9]: 160
2 | Ac-YDEDFpYDYEF-NH2 | 0.28 ± 0.02 µM | 2.4 ± 0.06 s⁻¹ | 8.8 x10^6 M^−1 s^−1 | 0.075 x10^6 M^−1 s^−1 | 0.025 x10^6 M^−1 s^−1 | 5.7 ± 0.8 µM | 200 ± 10 s⁻¹ | 35 x10^6 M^−1 s^−1 | 0.014 x10^6 M^−1 s^−1 | 1.8 ± 0.4 µM | 55 ± 2 s⁻¹ | 31 x10^6 M^−1 s^−1 | 0.7 ± 0.09 µM | 0.073 ± 0.003 s⁻¹ | 0.11 x10^6 M^−1 s^−1 | Acidic/Basic ratio of kcat/KM values [1, 10]: 2600; Acidic/Neutral ratio of kcat/KM values [1, 11]: 20; Km [2, 8]: 260 ± 30 µM; kcat [2, 8]: 19 ± 0.6 s⁻¹; Acidic/Basic ratio of kcat/KM values [2, 10]: 2; Acidic/Neutral ratio of kcat/KM values [2, 11]: 3; Km [3, 8]: 280 ± 25 µM; kcat [3, 8]: 7.0 ± 0.3 s⁻¹; Acidic/Basic ratio of kcat/KM values [3, 10]: 2500; Acidic/Neutral ratio of kcat/KM values [3, 11]: 42; Acidic/Basic ratio of kcat/KM values [4, 10]: 660; Acidic/Neutral ratio of kcat/KM values [4, 11]: 37; Km [5, 8]: > 60 µM; kcat [5, 8]: >0.86 s⁻¹; Acidic/Basic ratio of kcat/KM values [5, 10]: 21; Acidic/Neutral ratio of kcat/KM values [5, 11]: 21; Acidic/Basic ratio of kcat/KM values [6, 10]: 1100; Acidic/Neutral ratio of kcat/KM values [6, 11]: 14; Acidic/Basic ratio of kcat/KM values [7, 10]: 1300; Acidic/Neutral ratio of kcat/KM values [7, 11]: 8
3 | Ac-YRKRFpYRYKF-NH2 | – | – | 0.0033 x10^6 M^−1 s^−1 | 0.045 x10^6 M^−1 s^−1 | 0.000010 x10^6 M^−1 s^−1 | – | – | 0.053 x10^6 M^−1 s^−1 | 0.0007 x10^6 M^−1 s^−1 | – | – | 0.028 x10^6 M^−1 s^−1 | – | – | 0.000082 x10^6 M^−1 s^−1 | –
